Test results as given in ChEMBL document CHEMBL2062515, “Synthesis and evaluation of novel radioligands for positron emission tomography imaging of metabotropic glutamate receptor subtype 1 (mGluR1) in rodent brain” (J Med Chem, 2012).

Columns and labels:
[1] = system: Striatum; assay: Drug uptake in Sprague-Dawley rat striatum at 16 MBq administered as bolus infusion after 45 mins by PET analysis; type: ADME, organism-based; details: in vivo, iv, 0.75 h
[2] = system: Heart; assay: Biodistribution in mouse heart at 4.8 MBq/140 uL, iv after 30 mins by gamma counting; type: ADME, organism-based; details: in vivo, 0.5 h
Method in brief: (§1)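 Mice received the radioligand in saline by tail vein (4.8 MBq/140 μL, 40 pmol). Four mice per time point were killed by cervical dislocation at 1, 5, 15, 30 and 60 min. Tissues were removed quickly and counted in an autogamma counter. Data are decay-corrected % injected dose per gram of wet tissue, mean ± SE, n = 4.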

[3] = system: Brain; assay: Biodistribution in mouse brain at 4.8 MBq/140 uL, iv after 5 mins by gamma counting; type: ADME, organism-based; details: in vivo; method in brief: as §1
[4] = system: Heart; assay: Biodistribution in mouse heart at 4.8 MBq/140 uL, iv after 1 min by gamma counting; type: ADME, organism-based; details: in vivo; method in brief: as §1
[5] = system: Kidney; assay: Biodistribution in mouse kidney at 4.8 MBq/140 uL, iv after 15 mins by gamma counting; type: ADME, organism-based; details: in vivo, 0.25 h; method in brief: as §1
[6] = system: Kidney; assay: Biodistribution in mouse kidney at 4.8 MBq/140 uL, iv after 30 mins by gamma counting; type: ADME, organism-based; details: in vivo, 0.5 h; method in brief: as §1
[7] = system: Lung; assay: Biodistribution in mouse lung at 4.8 MBq/140 uL, iv after 1 min by gamma counting; type: ADME, organism-based; details: in vivo; method in brief: as §1
[8] = Ratio of drug uptake in cerebellum to pons of Sprague-Dawley rat at 16 MBq administered as bolus infusion; details: in vivo, iv
[9] = system: Mus musculus; assay: Biodistribution in mouse testis at 4.8 MBq/140 uL, iv after 15 mins by gamma counting; type: ADME, organism-based; details: in vivo, 0.25 h
Method in brief: (§2)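 [¹¹C]radioligand in saline (4.8 MBq/140 μL, 40 pmol) injected via tail vein; four mice per time point killed by cervical dislocation at 1, 5, 15, 30, 60 min. Tissues (small intestine including contents) removed, counted in autogamma counter, decay-corrected, expressed as % injected dose per gram wet tissue; mean SE, n = 4.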

[10] = system: Lung; assay: Biodistribution in mouse lung at 4.8 MBq/140 uL, iv after 15 mins by gamma counting; type: ADME, organism-based; details: in vivo, 0.25 h; method in brief: as §1
[11] = system: Cerebellum; assay: Drug uptake in Sprague-Dawley rat cerebellum at 17 MBq administered as bolus infusion after 45 mins post injection by PET analysis relative to control in presence of N-[4-[6-(isopropylamino)pyrimidin-4-yl]-1,3-thiazol-2-yl]-4-methoxy-N-methylbenzamide; type: ADME, organism-based; details: in vivo, iv, 0.75 h
[12] = system: Kidney; assay: Biodistribution in mouse kidney at 4.8 MBq/140 uL, iv after 1 min by gamma counting; type: ADME, organism-based; details: in vivo; method in brief: as §1
[13] = system: Plasma; assay: Metabolic stability in Sprague-Dawley rat plasma assessed as compound remaining after 90 mins; type: ADME, cell-free; details: 1.5 h
[14] = system: Muscle tissue; assay: Biodistribution in mouse muscle at 4.8 MBq/140 uL, iv after 5 mins by gamma counting; type: ADME, organism-based; details: in vivo; method in brief: as §2
[15] = system: Thalamus; assay: Drug uptake in Sprague-Dawley rat thalamus at 16 MBq administered as bolus infusion after 90 mins by PET analysis; type: ADME, organism-based; details: in vivo, iv, 1.5 h
[16] = system: Thalamus; assay: Drug uptake in Sprague-Dawley rat thalamus at 17 MBq administered as bolus infusion by PET analysis in presence of JNJ16259685; type: ADME, organism-based; details: in vivo, iv
[17] = system: Blood; assay: Biodistribution in mouse blood at 4.8 MBq/140 uL, iv after 1 min by gamma counting; type: ADME, organism-based; details: in vivo; method in brief: as §1
[18] = system: Striatum; assay: Drug uptake in Sprague-Dawley rat striatum at 16 MBq administered as bolus infusion after 90 mins by PET analysis; type: ADME, organism-based; details: in vivo, iv, 1.5 h
[19] = system: Thalamus; assay: Drug uptake in Sprague-Dawley rat thalamus at 16 MBq administered as bolus infusion after 45 mins by PET analysis; type: ADME, organism-based; details: in vivo, iv, 0.75 h
[20] = system: Brain; assay: Drug uptake in mGluR1 knockout mouse brain at 17 MBq, iv up to 60 mins by PET analysis; type: ADME, organism-based; details: in vivo, 1 h
[21] = system: Blood; assay: Biodistribution in mouse blood at 4.8 MBq/140 uL, iv after 15 mins by gamma counting; type: ADME, organism-based; details: in vivo, 0.25 h; method in brief: as §1
[22] = system: Liver; assay: Biodistribution in mouse liver at 4.8 MBq/140 uL, iv after 1 min by gamma counting; type: ADME, organism-based; details: in vivo; method in brief: as §1
[23] = system: Muscle tissue; assay: Biodistribution in mouse muscle at 4.8 MBq/140 uL, iv after 15 mins by gamma counting; type: ADME, organism-based; details: in vivo, 0.25 h; method in brief: as §1
[24] = system: Mus musculus; assay: Biodistribution in mouse small intestine at 4.8 MBq/140 uL, iv after 1 min by gamma counting; type: ADME, organism-based; details: in vivo; method in brief: as §2
[25] = system: Blood; assay: Biodistribution in mouse blood at 4.8 MBq/140 uL, iv after 60 mins by gamma counting; type: ADME, organism-based; details: in vivo, 1 h; method in brief: as §1

- Drug uptake [1]: Active
- Drug uptake [2]: 0.91 % ID/g
- Drug uptake [3]: 3.21 % ID/g
- Drug uptake [4]: 4.63 % ID/g
- Drug uptake [5]: 3.78 % ID/g
- Drug uptake [6]: 3.32 % ID/g
- Drug uptake [7]: 5.17 % ID/g
- Ratio [8]: 6.98
- Drug uptake [9]: 0.54 % ID/g
- Drug uptake [10]: 1.91 % ID/g
- Drug uptake [11]: Active
- Drug uptake [12]: 8.67 % ID/g
- Stability [13]: Unstable
- Drug uptake [14]: 1.22 % ID/g
- Drug uptake [15]: 80%
- Drug uptake [16]: Not Active
- Drug uptake [17]: 3.79 % ID/g
- Drug uptake [18]: 80%
- Drug uptake [19]: Active
- Drug uptake [20]: Not Active
- Drug uptake [21]: 0.96 % ID/g
- Drug uptake [22]: 8.16 % ID/g
- Drug uptake [23]: 0.95 % ID/g
- Drug uptake [24]: 3.65 % ID/g
- Drug uptake [25]: 0.64 % ID/g
SMILES: CC(C)Nc1cc(-c2csc(N(C)C(=O)c3ccc(O[11CH3])cc3)n2)ncn1
